Tests used:
[1] = molecular target: T1, C-C chemokine receptor type 3 (Homo sapiens) (UniProt P51677); experiment: Evaluated for its inhibitory activity against human Chemokine receptor type 3 expressed in chinese hamster ovary cells at 5 uM; format: cell-based; conditions: CHO
T1 sequence (whole entry): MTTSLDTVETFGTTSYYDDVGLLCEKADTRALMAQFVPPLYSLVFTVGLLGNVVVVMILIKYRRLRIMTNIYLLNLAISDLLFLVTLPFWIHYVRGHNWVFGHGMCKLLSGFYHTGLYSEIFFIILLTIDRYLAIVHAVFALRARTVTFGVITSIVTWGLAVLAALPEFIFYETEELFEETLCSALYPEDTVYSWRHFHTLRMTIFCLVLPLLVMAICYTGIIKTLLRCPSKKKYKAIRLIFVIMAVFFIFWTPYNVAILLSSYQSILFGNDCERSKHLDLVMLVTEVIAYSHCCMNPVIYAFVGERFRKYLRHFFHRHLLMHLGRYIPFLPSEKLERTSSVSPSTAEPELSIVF
In short: (§1)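 CHO cells transfected with human CCR3, 5×10^5 per well, incubated 30 min at room temperature with 150 pM (final) 125I-labeled human eotaxin and compound. Binding buffer: RPMI 1640 with 0.5% BSA, 20 mM HEPES, 5 mM MgCl2. Filtration on protamine-treated filter plates, washed with binding buffer plus 0.5 M NaCl, filter counted. Nonspecific binding defined with 100 nM eotaxin. Percent inhibition taken against compound-free total binding. IC50 values are the mean of usually three determinations.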

[2] = molecular target: T2, C-C chemokine receptor type 3 (Homo sapiens, UniProt P51677); experiment: Inhibitory activity against recombinant human Chemokine receptor type 3 (CCR3) expressed in chinese hamster ovary cells; format: cell-based, CHO; in short: as §1
T2 sequence (P51677 whole entry): T1 sequence (whole entry)

[3] = The compound was evaluated for its eotaxin-induced chemotaxis; format: functional, Homo sapiens
In short: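 Freshly isolated human eosinophils at 1×10^6 cells/mL in RPMI 1640/0.1% BSA; cells and 20 nM human eotaxin each mixed 1:1 with compound-containing medium. Eotaxin/compound in the lower well, cells/compound above, across a 5 μm PVP-free polycarbonate filter, 45 min at 37 °C. Filter wiped, dried and Wright Giemsa-stained; migrated cells counted by microscopy.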

[4] = The compound was evaluated for its intracellular calcium mobilization; format: functional, cell-based; conditions: Homo sapiens
In short: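 Freshly isolated human eosinophils loaded with 5 μM fluo-3 for 60 min at 37 °C, washed, then plated at 2×10^5/well in phenol red-free binding buffer. Compound or buffer added for 5 min, then eotaxin to 10 nM final, read on FLIPR. Base-to-peak fluorescence shift measured in duplicate; inhibition at graded concentrations expressed as percent of the compound-free eotaxin control to give IC50.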

[5] = molecular target: T2, C-C chemokine receptor type 3; experiment: Evaluated for its inhibitory activity against human Chemokine receptor type 3 expressed in chinese hamster ovary cells; format: cell-based, CHO
In short: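 Competition binding on CHO cells transfected with human CCR3, 5×10^5 cells per well, against 125I-human eotaxin at 150 pM final. Binding buffer: RPMI 1640 with 0.5% BSA, 20 mM HEPES, 5 mM MgCl2. Incubated 30 min at room temperature, then filtered on protamine-treated plates and washed with buffer plus 0.5 M NaCl before counting. Background binding defined with 100 nM eotaxin. Percent inhibition taken against the compound-free total. Values usually mean of three determinations.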

[6] = molecular target: T3, C-C chemokine receptor type 1 (Homo sapiens, UniProt P32246); experiment: Inhibitory activity against human Chemokine receptor type 1 expressed in chinese hamster ovary cells; format: cell-based, CHO
T3 sequence (P32246 whole entry): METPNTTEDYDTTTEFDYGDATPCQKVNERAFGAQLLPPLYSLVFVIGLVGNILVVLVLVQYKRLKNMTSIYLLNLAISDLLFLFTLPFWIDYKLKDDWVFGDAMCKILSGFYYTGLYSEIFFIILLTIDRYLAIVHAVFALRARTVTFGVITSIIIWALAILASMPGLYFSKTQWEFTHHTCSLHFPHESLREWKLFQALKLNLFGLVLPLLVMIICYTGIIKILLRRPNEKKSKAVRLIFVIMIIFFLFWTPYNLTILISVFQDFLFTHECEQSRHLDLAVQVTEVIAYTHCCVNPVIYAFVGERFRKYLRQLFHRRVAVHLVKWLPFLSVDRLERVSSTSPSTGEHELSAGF

[7] = molecular target: T1, C-C chemokine receptor type 3 (Homo sapiens); experiment: Evaluated for its inhibitory activity against Chemokine receptor type 3 at 5 uM; in short: as §1
[8] = molecular target: T1, C-C chemokine receptor type 3 (Homo sapiens); experiment: Evaluated for % inhibitory activity against human Chemokine receptor type 3 expressed in chinese hamster ovary cells; format: cell-based; conditions: CHO; concentration not given here; in short: as §1
[9] = molecular target: T1, C-C chemokine receptor type 3 (Homo sapiens); experiment: Evaluated for its inhibitory activity against human Chemokine receptor type 3 expressed in chinese hamster ovary cells at 10 uM; format: cell-based; conditions: CHO; in short: as §1
[10] = molecular target: T1, C-C chemokine receptor type 3 (Homo sapiens); experiment: Evaluated for its % inhibitory activity against human Chemokine receptor type 3 expressed in chinese hamster ovary cells; format: cell-based; conditions: CHO; concentration not given here; in short: as §1
[11] = molecular target: T1, C-C chemokine receptor type 3 (Homo sapiens); experiment: Evaluated for its % inhibitory activity against Chemokine receptor type 3 at 5 uM; in short: as §1

SMILES | IC50 [2] [nM] | IC50 [6] [nM] | further results
O=C(Nc1ccccc1)Nc1cccc(C(O)CN2CCC(Cc3ccccc3)CC2)c1 (stereo not given) | – | – | inhibition [1]: 71%
CNC(=O)c1cccc(NC(=O)Nc2cccc(C(C)=O)c2)c1CN1CCC(Cc2ccc(F)cc2)CC1 | 1 | – | IC50 [3]: 30 nM; IC50 [4]: 1.4 nM
CNC(=O)c1ccc(NC(=O)Nc2cccc(C(C)=O)c2)c(CN2CCC(Cc3ccc(F)cc3)CC2)c1 | 8 | – | IC50 [4]: 11.8 nM
COC(=O)c1cccc(NC(=O)Nc2cccc(C(C)=O)c2)c1CN1CCC(Cc2ccc(F)cc2)CC1 | 8 | – | IC50 [3]: 76 nM; IC50 [4]: 8.2 nM
CNC(=O)c1cccc(NC(=O)Nc2cccc(OC)c2)c1CN1CCC(Cc2ccc(F)cc2)CC1 | 2 | – | IC50 [4]: 4.2 nM
O=C(Nc1cc(F)ccc1F)Nc1ccccc1CN1CCC(O)(c2ccc(Cl)cc2)CC1 | – | – | inhibition [1]: 21%
O=C(Nc1cc(F)ccc1F)Nc1ccccc1CN1CCN(Cc2ccccc2)CC1 | – | – | inhibition [1]: 28%
CC(=O)c1cccc(NC(=O)Nc2ccc(C(N)=O)cc2CN2CCC(Cc3ccc(F)cc3)CC2)c1 | 3 | – | IC50 [4]: 9.5 nM
CC(=O)c1cccc(NC(=O)Nc2ccccc2CCN2CCC(Cc3ccc(F)cc3)CC2)c1 | 2.6 | – | IC50 [3]: 71 nM
CNC(=O)c1cccc(NC(=O)Nc2cccc(C#N)c2)c1CN1CCC(Cc2ccc(F)cc2)CC1 | 1 | – | IC50 [4]: 5.3 nM
OC1(c2ccc(Cl)cc2)CCN(Cc2ccccc2)CC1 | – | – | IC50 [5]: 18700 nM
O=C(NCC1CCCCC1)NCC(CCCN1CCC(O)(c2ccc(Cl)cc2)CC1)(c1ccccc1)c1ccccc1 | 2400 | 125 | –
O=C(NCC(CCCN1CCC(O)(c2ccc(Cl)cc2)CC1)(c1ccccc1)c1ccccc1)NC1CCN(Cc2ccccc2)CC1 | 1620 | 310 | –
O=C(Nc1ccccc1CN1CCC(Cc2ccccc2)CC1)NC1CCN(Cc2ccccc2)CC1 | 3900 | > 50000 | –
CC(=O)c1cccc(NC(=O)Nc2cccc(C(N)=O)c2CN2CCC(Cc3ccc(F)cc3)CC2)c1 | 2 | – | IC50 [3]: 46 nM; IC50 [4]: 5.9 nM
O=C(Nc1cc(F)ccc1F)Nc1ccccc1C(O)CN1CCC(Cc2ccccc2)CC1 (stereo not given) | 410 | > 10000 | –
O=C(NCC(CCCN1CCC(O)(c2ccc(Cl)cc2)CC1)(c1ccccc1)c1ccccc1)Nc1ccc(C(F)(F)F)cc1 | 5200 | 890 | –
CN(C)CCNC(=O)NCC(CCCN1CCC(O)(c2ccc(Cl)cc2)CC1)(c1ccccc1)c1ccccc1 | 2230 | 67 | –
COc1cccc(NC(=O)Nc2ccccc2CCN2CCC(Cc3ccccc3)CC2)c1 | 180 | > 10000 | –
CC(C)(C)NC(=O)NCC(CCCN1CCC(O)(c2ccc(Cl)cc2)CC1)(c1ccccc1)c1ccccc1 | 3000 | 71 | –
N#Cc1cccc(NC(=O)Nc2ccccc2CN2CCC(Cc3ccccc3)CC2)c1 | 750 | > 10000 | –
O=C(NCC(CCCN1CCC(O)(c2ccc(Cl)cc2)CC1)(c1ccccc1)c1ccccc1)Nc1ccccc1 | 9800 | < 780 | –
c1ccc(CCN2CCC(Cc3ccccc3)CC2)cc1 | 7100 | > 50000 | –
O=C(Nc1ccccc1)Nc1ccccc1/C(CN1CCC(Cc2ccccc2)CC1)=N\O | – | – | inhibition [7]: 59%
COc1ccc(NC(=O)Nc2ccc(CN3CCC(Cc4ccccc4)CC3)cc2)cc1 | – | – | inhibition [8]: 48%

SMILES | IC50 [2] [nM] | IC50 [6] [nM] | further results
OC1(c2ccc(Cl)cc2)CCN(CCc2ccccc2)CC1 | – | – | inhibition [9]: 19%
CNC(=O)NCC(CCCN1CCC(O)(c2ccc(Cl)cc2)CC1)(c1ccccc1)c1ccccc1 | 8300 | < 780 | –
O=C(Nc1ccc2[nH]ncc2c1)Nc1ccccc1CN1CCC(Cc2ccccc2)CC1 | 450 | > 10000 | –
O=C(NCC(CCCN1CCC(O)(c2ccc(Cl)cc2)CC1)(c1ccccc1)c1ccccc1)Nc1ccncc1 | 3500 | 167 | –
O=C(Nc1cc(F)ccc1F)Nc1ccccc1CN1CCC(Cc2ccccc2)CC1 | 1750 | > 50000 | –
O=C(Nc1ccccc1)Nc1ccccc1CN1CCC(Cc2ccccc2)CC1 | 900 | > 10000 | –
N#CC(CCCN1CCC(O)(c2ccc(Cl)cc2)CC1)(c1ccccc1)c1ccccc1 [BERLEX COMPOUND] | 9000 | 630 | –
c1ccc(CCCCN2CCC(Cc3ccccc3)CC2)cc1 | 3800 | > 50000 | –
O=C(NCCN1CCCCC1)Nc1ccccc1CN1CCC(Cc2ccccc2)CC1 | 7600 | > 50000 | –
COC(=O)c1ccc(CN2CCC(Cc3ccccc3)CC2)c(NC(=O)Nc2cccc(C#N)c2)c1 | – | – | inhibition [10]: 72%
N#Cc1cccc(NC(=O)Nc2ccccc2C(O)CN2CCC(Cc3ccccc3)CC2)c1 (stereo not given) | 49 | > 10000 | –
N#CC(CCCN1CCN(Cc2ccccc2)CC1)(c1ccccc1)c1ccccc1 | 14100 | > 50000 | –
O=C(NCCCO)NCC(CCCN1CCC(O)(c2ccc(Cl)cc2)CC1)(c1ccccc1)c1ccccc1 | 2350 | 31 | –
O=C(Nc1ccc(F)cc1F)Nc1ccccc1C(=O)CN1CCC(Cc2ccccc2)CC1 | – | – | inhibition [11]: 35%
NCC(CCCN1CCC(O)(c2ccc(Cl)cc2)CC1)(c1ccccc1)c1ccccc1 | 12000 | 760 | –
COc1ccc(NC(=O)NCC(CCCN2CCC(O)(c3ccc(Cl)cc3)CC2)(c2ccccc2)c2ccccc2)cc1 | 7600 | 780 | –
O=C(NCC(CCCN1CCC(O)(c2ccc(Cl)cc2)CC1)(c1ccccc1)c1ccccc1)Nc1cc(F)ccc1F | 5700 | 1340 | –
O=C(NCCN1CCCCC1)NCC(CCCN1CCC(O)(c2ccc(Cl)cc2)CC1)(c1ccccc1)c1ccccc1 | 2200 | 360 | –
O=C(Nc1cc(F)ccc1F)Nc1ccccc1N1CCC(Cc2ccccc2)CC1 | – | – | inhibition [1]: 9%
N#Cc1cccc(NC(=O)Nc2ccc(CN3CCC(Cc4ccccc4)CC3)cc2)c1 | – | – | inhibition [1]: 47%
O=C(NCc1ccccc1)Nc1ccccc1CN1CCC(Cc2ccccc2)CC1 | 3400 | > 10000 | –
COc1cccc(NC(=O)Nc2ccccc2C(O)CN2CCC(Cc3ccccc3)CC2)c1 (stereo not given) | 81 | > 10000 | –
COc1ccc(NC(=O)Nc2ccccc2CN2CCC(Cc3ccccc3)CC2)cc1 | 750 | > 10000 | –
CNC(=O)c1cccc(NC(=O)Nc2ccccc2)c1CN1CCC(Cc2ccc(F)cc2)CC1 | 2 | – | IC50 [4]: 4.3 nM

Source: ChEMBL document CHEMBL1135587, “Discovery and structure-activity relationship of N-(ureidoalkyl)-benzyl-piperidines as potent small molecule CC chemokine receptor-3 (CCR3) antagonists” (J Med Chem, 2002)
